Compounds with a hit are over-represented: about 4.5% of the library has one in this group of screens.
CHOP inh = inhibitors of CHOP promoter induction, primary screen, cell-based, unfolded protein response, luciferase reporter | 220,000 compounds, 3.8% hits | inhibition, % at 10 µM | AID 2732, 2010 | CHO-K1 CHOP-promoter luciferase, tunicamycin-induced, 15-18 h;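 active means compounds that reduced the stress-induced luciferase reporter signal by more than about 70% of percent inhibition, limit read from the data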;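 further: 0% = tunicamycin plus vehicle and 100% = wells without tunicamycin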
XBP1 UPR activ = activators of adaptive XBP1 UPR arm, primary screen, cell-based, CHO-XBP1 luciferase reporter, luminescence, uHTS; IRE1-XBP1 UPR activation; percent of tunicamycin response, DMSO as zero; activation, % at 20 µM; 330,000 compounds, 0.33% hits;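 active means versus positive control, 20 µM dose yields 30% or more activation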;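 further: 100% = tunicamycin at 10 µg/mL and 0% = DMSO only wells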
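incubation = overnight seeding at 37 °C, 6 h compound treatment at 37 °C | assay system = CHO-XBP1 cells stably carrying IRE1-XBP1-driven luciferase reporter | input = 1000 cells per well | detection = luciferase luminescence | dosing = single point, 20 µM final compound, 1% DMSO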
p97 ATPase inh = inhibitors of human p97 ATPase, primary screen, biochemical; Transitional endoplasmic reticulum ATPase (Homo sapiens), P55072; recombinant p97 ATPase, Kinase-Glo ATP luminescence, 3 h; inhibition, % at 8 µM; 220,000 compounds, 0.42% hits; AID 1481, 2009; in the data active means inhibition above about 15%;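 further: 0% = DMSO vehicle and 100% = wells lacking enzyme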
NS3 helicase inh = inhibitors of HCV NS3 helicase, primary screen, biochemical, Cy5 molecular beacon fluorescence. 290,000 compounds, 0.56% hits. inhibition, % at 10.9 µM. NS3 helicase DNA unwinding;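 active means inhibition above the mean of all tested compounds plus 3 SD, set per campaign, cut at about 35% in these data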;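 further: 0% = DMSO wells and 100% = thioflavine S control wells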
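Assay system – hepatitis C virus NS3 helicase domain fragment enzyme · Buffer or medium – MOPS pH 6.5, MgCl2, DTT, Tween20, BSA · Reagent – Cy5/quencher beacon DNA duplex and ATP to start · Compound – single 10.9 µM dose · Timing – 1 h at 25 °C · Technique – Cy5 beacon fluorescence read at start and 1 h · Measure – % inhibition of unwinding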
PfM18AAP inh-1 = PfM18AAP inhibitors, malaria aminopeptidase, primary screen, biochemical, QFRET, recombinant enzyme | M18 aspartyl aminopeptidase (Plasmodium falciparum 3D7) | H-Glu-NHMec fluorogenic cleavage | 290,000 compounds, 1.2% hits | inhibition, % at 7.35 µM | AID 1822, 2009;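 active means inhibition above the campaign mean inhibition over all tested compounds plus 3 SD, cut at about 28% in these data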;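 further: 0% = plate median of test compound wells and 100% = 2 mM ZnCl2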
UPR CHOP act = activators of apoptotic CHOP UPR arm, primary screen, cell-based, CHO-CHOP luciferase reporter, luminescence, uHTS. UPR activation; percent of tunicamycin response over DMSO baseline. AID 449763, 2010. 330,000 compounds, 0.34% hits. activation, % at 10 µM;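 active means at 10 µM dose, activation of 40% or more, normalized to positive control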;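 further: 100% = tunicamycin at 10 µg/mL and 0% = DMSO alone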
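Dosing – one dose, 10 µM in 0.5% DMSO · System – CHO-CHOP cells, stable luciferase reporter of PERK-eIF2a-CHOP signalling · Input – 500 cells/well · Control set – tunicamycin 10 µg/mL final as positive, DMSO-only wells as negative · Timing – 6 h compound treatment, 37 °C · Measure – % activation vs tunicamycin · Technique – luminescence read with Steady-Glo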
NS3 hel confirm = HCV NS3 helicase inhibitors, retest, confirmation, biochemical, Cy5 molecular beacon fluorescence, triplicate; shares compounds with NS3 helicase inh; NS3 helicase DNA unwinding; inhibition, % at 10.9 µM; 1,600 compounds, 31% hits;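 active means inhibition above the mean of all tested compounds plus 3 SD, cutoff set per campaign, cut at about 36% in these data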
DNA FID counter = compounds displacing fluorescent DNA intercalator, artefact control for HCV NS3 helicase inhibitor project, biochemical, FID fluorescence, triplicate. inhibition, % at 7.9 µM. DNA fluorescent intercalator displacement. 1,600 compounds, 4% hits. shares compounds with NS3 helicase inh; in the data active means inhibition above about 37%;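 further: 0% = vehicle and 100% = reference compound; higher means more displacement of ethidium bromide from the DNA hairpin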
FID counter DR = compounds displacing fluorescent intercalator from DNA, dose response, counter-screen for HCV NS3 helicase inhibitor project, biochemical, fluorescence; shares compounds with NS3 helicase inh; fluorescent intercalator displacement from DNA; IC50, µM; 120 tested, under 10 active; AID 2172, 2009; call rule not given here
PfM18AAP inh-2 = PfM18AAP inhibitors, malaria aminopeptidase, confirmation, biochemical, QFRET, recombinant enzyme, triplicate. 2,400 compounds, 28% hits. H-Glu-NHMec fluorogenic cleavage. AID 2170, 2009. inhibition, % at 7.35 µM. shares compounds with PfM18AAP inh-1;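 active means mean inhibition over replicate wells above the hit cutoff set for the earlier primary screen, cut at about 29% in these data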;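 further: 0% = median of test compound wells and 100% = 2 mM ZnCl2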
CTSL1 counter = cathepsin L1 inhibitors, retest, confirmation, counter-screen for PFM18AAP inhibitor project, biochemical, QFRET, triplicate. shares compounds with PfM18AAP inh-1. purified cathepsin L1, Z-Leu-Arg-MCA fluorescence. inhibition, % at 5.96 µM. 2,400 tested, under 10 active;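 active means average inhibition across replicates above the hit cutoff set in the earlier primary screen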;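 further: 0% = median of test compound wells and 100% = Z-Phe-Ala-diazomethylketone 1 µM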
Target sequence (P07711 whole entry, looked up): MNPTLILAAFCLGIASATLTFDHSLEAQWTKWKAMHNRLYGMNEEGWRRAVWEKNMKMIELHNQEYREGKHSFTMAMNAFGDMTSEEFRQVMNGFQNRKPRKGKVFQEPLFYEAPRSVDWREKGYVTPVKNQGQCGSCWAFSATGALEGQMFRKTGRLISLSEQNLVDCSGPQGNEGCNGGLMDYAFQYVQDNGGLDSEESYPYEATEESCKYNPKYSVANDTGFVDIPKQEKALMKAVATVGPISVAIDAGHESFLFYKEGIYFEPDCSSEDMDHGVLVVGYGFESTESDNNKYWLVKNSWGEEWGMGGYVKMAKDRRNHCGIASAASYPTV
* = called active by the depositor; · = no result given.

SMILES	CHOP inh	XBP1 UPR activ	p97 ATPase inh	NS3 helicase inh	PfM18AAP inh-1	UPR CHOP act	NS3 hel confirm	DNA FID counter	PfM18AAP inh-2	CTSL1 counter	others
COc1cccc(OCCOc2ccc(/C=C3/SC(=S)NC3=O)cc2)c1	·	·	·	48.0*	18.2	·	54.4*	12.7	·	·
CC(NC(=S)NC1CCC(C(C)(C)C)CC1)c1ccccc1 (configuration not stated)	·	4.3	·	-3.7	-2.2	0.4	·	·	·	·
O=c1ccc2[n+]([O-])c3ccc(O)cc3oc-2c1	9.5	·	-4.5	36.8*	39.1*	·	-0.5	-40.5	-37.2	3.9
COc1ccc(-c2cc(CNS(=O)(=O)c3ccc(F)cc3)on2)cc1	25.4	-1.1	3.1	-7.1	11.9	0.9	·	·	·	·
CCN(C1CCS(=O)(=O)C1)S(=O)(=O)c1ccc(OC)c(OC)c1 (configuration not stated)	·	-2.3	·	·	·	-0.5	·	·	·	·
CCN(CC)S(=O)(=O)c1cccc(C(=O)N/N=C/c2ccc(O)c(O)c2O)c1	57.5	·	7.1	45.1*	41.7*	·	76.4*	16.3	26.6	-0.5	FID counter DR=>79.4
Cc1cccc(C(=O)Nc2ccc(C(=O)N/N=C/c3ccc(C)o3)cc2)c1	·	-5.1	·	40.6*	41.8*	-2.7	-15.7	-20.3	-31.3	3.0
Oc1ccc(/C=N/Nc2ccnc3cc(Cl)ccc23)c(O)c1O	·	-0.8	·	40.2*	49.4*	9.4	6.7	44.9*	-61.3	6.8
O=C(O)Cn1c2c(c3ccccc31)CSc1ccc(Cl)cc1-2	·	·	·	36.5*	3.1	·	83.5*	-10.5	·	·
O=C(COc1ccc2ccc(=O)oc2c1)NCCCN1CCCC1=O	·	1.5	·	2.9	3.2	-1.1	·	·	·	·
O=C(CN1CCOc2ccccc21)NC1CCCCCCC1	·	-2.6	0.6	61.6*	2.5	-1.1	-15.8	-26.7	·	·
O=C(O)c1ccccc1-c1ccccc1C(=O)NNc1ccc([N+](=O)[O-])cc1	-0.1	0.1	4.2	37.8*	53.3*	-1.6	-28.9	-5.9	21.9	0.5
CCOC(=O)[C@H]1[C@H]2COc3ccc(Br)cc3[C@H]2N2C(=O)CNC(=O)[C@@]12C	·	-1.0	·	·	·	0.8	·	·	·	·
COc1ccc(-c2csc(NC(=O)Nc3ccccc3)n2)cc1	·	-2.4	·	11.9	-1.8	3.5	·	·	·	·
CC(C)(C)C(=O)N1N=C(c2ccc(NS(C)(=O)=O)cc2)CC1c1cccs1 (configuration not stated)	-2.0	1.8	-2.0	-18.4	-6.3	-2.8	·	·	·	·
NC(=O)c1sc2nc3c(c(-c4ccco4)c2c1N)CCC3	65.5	-0.3	14.4	58.4*	32.5*	-2.5	-27.4	7.8	-26.5	-5.5
